The source made the active and inactive calls. The rule behind the calls is not given here.
test system: J774.A1; test: Cytotoxicity against mouse J774.A1 cells assessed as reduction in cell viability at 10 uM measured after 24 hrs by MTT assay; assay type: toxicity, cell-based; settings: j774.a1, 24 h
Method in brief: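 J774A.1 cells seeded and incubated 24 h, then exposed to 10 μM compound for 24 h. MTT (5.0 mg/mL) added as 10 % for 4 h, formazan dissolved in DMSO with 30 min shaking, absorbance read at 490 nm. Expressed as % of control.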

| SMILES | Activity |
| --- | --- |
| CC(=O)N1CCN(CCCOc2cc(=O)oc3ccccc23)CC1 | Non-Toxic |
| O=c1cc(OCCCN2CCN(CCO)CC2)c2ccccc2o1 | Non-Toxic |
| O=c1cc(OCCOCCN2CCNCC2)c2ccccc2o1 | Non-Toxic |

test system: Mus musculus; test: Protection against LPS-induced C57BL/6 mouse model of acute lung injury assessed as reduction in IL-6 level in serum at 20 mg/kg, po administered 3 times for every 12 hrs followed by LPS stimulation at 5 mg/kg and measured after 6 hrs by ELISA; assay type: functional, organism-based; settings: time 30.0 hrs
Method in brief: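 C57BL/6 mice, 6 per group. Gavaged at 20 mg/kg three times at 12 h intervals; controls received saline, and dexamethasone 20 mg/kg served as reference. After the last dose, LPS 5 mg/kg given intratracheally. At 6 h, blood collected for serum IL-6 by ELISA. Left lung lavaged with 3 × 200 μL saline, and BALF assayed for IL-6, total protein and neutrophil count. Mean ± SEM, n = 6.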

| SMILES | Activity |
| --- | --- |
| C[C@@H]1C[C@H]2[C@@H]3CCC4=CC(=O)C=C[C@]4(C)[C@@]3(F)[C@@H](O)C[C@]2(C)[C@@]1(O)C(=O)CO | Active |

test system: J774.A1; test: Antiinflammatory activity in LPS-induced mouse J774.a1 cells assessed as inhibition of IL-6 production at 10 uM pretreated for 2 hrs followed by LPS stimulation and measured after 30 mins by ELISA relative to control; assay type: functional; settings: time 2.5 hrs
Method in brief: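 J774A.1 cells (DMEM, 10 % FBS, 37 °C) treated with 10 μM compound or 4-HC for 2 h, then LPS. After 30 min, IL-6 in medium measured by ELISA. Result is % inhibition, mean ± SEM of three independent experiments.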

| SMILES | inhibition at 10 µM [%] | inhibition |
| --- | --- | --- |
| CCN1CCN(CCCOc2cc(=O)oc3ccccc23)CC1 | 30.1 | – |
| CC(=O)N1CCN(CCCOc2cc(=O)oc3ccccc23)CC1 | 42.3 | – |
| O=c1cc(O)c2ccccc2o1 [4-HYDROXYCOUMARINS] | 17.3 | – |
| O=c1cc(OCCN2CCN(C3CC3)CC2)c2ccccc2o1 | – | inactive |
| O=c1cc(OCCCN2CCN(CCO)CC2)c2ccccc2o1 | 51.3 | – |
| O=c1cc(OCCCNCCCN2CCCC2)c2ccccc2o1 | 54.4 | – |
| COCCN1CCN(CCOc2cc(=O)oc3ccccc23)CC1 | – | inactive |
| O=c1cc(OCc2cccc(F)c2)c2ccccc2o1 | 4.36 | – |
| O=c1cc(OCCOCCN2CCNCC2)c2ccccc2o1 | 50.1 | – |
| O=c1cc(OCCN2CCN(CCO)CC2)c2ccccc2o1 | 48.8 | – |
| O=c1cc(OCC2CO2)c2ccccc2o1 (centres undefined) | – | inactive |
| COc1cccc(COc2cc(=O)oc3ccccc23)c1 | 50.4 | – |
| CN(C)CCCOc1cc(=O)oc2ccccc12 | – | inactive |
| Cc1cc(C)cc(COc2cc(=O)oc3ccccc23)c1 | 17.5 | – |
| CC1CCCN(CCOc2cc(=O)oc3ccccc23)C1 (centres undefined) | 48.8 | – |
| COCCN1CCN(CCCOc2cc(=O)oc3ccccc23)CC1 | – | inactive |
| O=c1cc(OCCN2CCOCC2)c2ccccc2o1 | 17.5 | – |
| CCN1CCN(CCOc2cc(=O)oc3ccccc23)CC1 | 18.1 | – |
| O=c1cc(OCCNCCCN2CCOCC2)c2ccccc2o1 | 21.8 | – |
| O=c1cc(OCCNCCc2cccs2)c2ccccc2o1 | 34.7 | – |
| O=c1cc(OCCCN2CCCC2)c2ccccc2o1 | 39 | – |
| O=c1cc(OCCCNCCCN2CCOCC2)c2ccccc2o1 | – | inactive |
| CC1CCCN(CCCOc2cc(=O)oc3ccccc23)C1 (centres undefined) | – | inactive |
| O=c1cc(OCCCCN2CCOCC2)c2ccccc2o1 | – | inactive |
| O=c1cc(OCCCNCCc2cccs2)c2ccccc2o1 | – | inactive |

Source: ChEMBL document CHEMBL5500386, “Design, synthesis and bioactivity evaluation of 4-hydroxycoumarin derivatives as potential anti-inflammatory agents against acute lung injury and colitis” (Eur J Med Chem, 2024)
